Measured values as given in ChEMBL document CHEMBL1156597, “Structure-activity relationship of kahalalide F synthetic analogues” (J Med Chem, 2008).

Legend:
[1] = tested on: DU-145; assay: Cytotoxicity against human DU145 cells after 48 hrs by SRB assay; format: functional, cell-based; details: Homo sapiens, DU-145, 48 h; for CC50: read-out: LC50 (the source's name)
Method in brief: (§1)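 Cells grown in RPMI 1640 with 10% FBS and penicillin/streptomycin at 37 °C and 5% CO₂, trypsinized, then seeded at 5 × 10³/well. After 18 h drug-free attachment, samples in DMSO/EtOH/PBS (0.5:0.5:99) were added for 48 h continuous exposure. Cells were fixed with cold TCA (1 h, 4 °C) and stained with SRB (10 min). Tris-solubilized stain read at 490 nm. Triplicate wells, mean ± SD; GI₅₀ derived.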

[2] = Cytotoxicity against human IGROV cells after 48 hrs by SRB assay; format: functional; details: for CC50: read-out: LC50 (the source's name); method in brief: as §1
[3] = tested on: SK-MEL-28; assay: Cytotoxicity against human SK-MEL-28 cells after 48 hrs by SRB assay; format: functional, cell-based; details: Homo sapiens, SK-MEL-28, 48 h; for CC50: read-out: LC50 (the source's name); method in brief: as §1
[4] = tested on: LoVo; assay: Cytotoxicity against human LoVo cells after 48 hrs by SRB assay; format: functional; details: for CC50: read-out: LC50 (the source's name)
[5] = tested on: LNCaP; assay: Cytotoxicity against human LNcaP cells after 48 hrs by SRB assay; format: functional; details: for CC50: read-out: LC50 (the source's name); method in brief: as §1
[6] = tested on: HT-29; assay: Cytotoxicity against human HT29 cells after 48 hrs by SRB assay; format: functional, cell-based; details: Homo sapiens, HT-29, 48 h; for CC50: read-out: LC50 (the source's name); method in brief: as §1
[7] = tested on: PANC-1; assay: Cytotoxicity against human PANC1 cells after 48 hrs by SRB assay; format: functional; details: PANC-1, 48 h; for CC50: read-out: LC50 (the source's name); method in brief: as §1
[8] = tested on: K562; assay: Cytotoxicity against human K562 cells after 48 hrs by SRB assay; format: functional; details: K562, 48 h; for CC50: read-out: LC50 (the source's name); method in brief: as §1
[9] = Cytotoxicity against human HeLa-APL cells after 48 hrs by SRB assay; format: functional; method in brief: as §1
[10] = tested on: SK-BR-3; assay: Cytotoxicity against human SKBR3 cells after 48 hrs by SRB assay; format: functional; details: SK-BR-3, 48 h; for GI50: read-out: GI50; for CC50: read-out: LC50 (the source's name); method in brief: as §1
[11] = tested on: A549; assay: Cytotoxicity against human A549 cells after 48 hrs by SRB assay; format: functional, cell-based; details: Homo sapiens, A549, 48 h; for GI50: read-out: GI50; method in brief: as §1
[12] = tested on: LoVo; assay: Cytotoxicity against human doxorubicin resistant LoVo cells after 48 hrs by SRB assay; format: functional; details: for CC50: read-out: LC50 (the source's name); method in brief: as §1
[13] = tested on: HeLa; assay: Cytotoxicity against human HeLa cells after 48 hrs by SRB assay; format: functional; details: for CC50: read-out: LC50 (the source's name); method in brief: as §1
[14] = Cytotoxicity against human IGROV-ET cells after 48 hrs by SRB assay; format: functional; details: for CC50: read-out: LC50 (the source's name); method in brief: as §1

Structure (SMILES): C/C=C1\NC(=O)[C@H](Cc2ccccc2)NC(=O)[C@@H](C(C)C)NC(=O)[C@@H]([C@H](C)CC)NC(=O)[C@H](NC(=O)[C@H](NC(=O)[C@H](CCCN)NC(=O)[C@H]2CCCN2C(=O)[C@H](NC(=O)[C@@H](NC(=O)[C@@H](NC(=O)[C@H](NC(=O)CCCC(C)C)C(C)C)[C@@H](C)O)C(C)C)C(C)C)[C@H](C)CC)[C@H](C)OC(=O)[C@H](C(C)C)NC1=O [KAHALALIDE F]
- TGI [1]: 1720 nM
- GI50 ([1]; read-out: GI50): 931 nM
- CC50 [1]: 3720 nM
- TGI [2]: 1180 nM
- GI50 ([2]; read-out: GI50): 493 nM
- CC50 [2]: 3220 nM
- TGI [3]: 2260 nM
- GI50 ([3]; read-out: GI50): 1190 nM
- CC50 [3]: 4500 nM
- GI50 [4]: 334 nM
- TGI [4]: 614 nM
- CC50 [4]: 1510 nM
- GI50 [5]: 960 nM
- TGI [5]: 1960 nM
- CC50 [5]: 4260 nM
- GI50 [6]: 432 nM
- TGI [6]: 915 nM
- CC50 [6]: 2240 nM
- GI50 [7]: 1770 nM
- TGI [7]: 3330 nM
- CC50 [7]: 5070 nM
- GI50 [8]: 1930 nM
- TGI [8]: 3320 nM
- CC50 [8]: 5280 nM
- GI50 [9]: 975 nM
- LC50 (concentration giving 50% net cell kill) [9]: 4290 nM
- TGI [9]: 2020 nM
- TGI [10]: 810 nM
- GI50 [10]: 363 nM
- CC50 [10]: 1980 nM
- LC50 [11]: 4520 nM
- TGI [11]: 2200 nM
- GI50 [11]: 1160 nM
- GI50 [12]: 299 nM
- TGI [12]: 485 nM
- CC50 [12]: 1470 nM
- GI50 [13]: 965 nM
- TGI [13]: 1970 nM
- CC50 [13]: 4730 nM
- TGI [14]: 1300 nM
- GI50 ([14]; read-out: GI50): 550 nM
- CC50 [14]: 3280 nM

Structure (SMILES): C/C=C1\NC(=O)[C@H](Cc2ccccc2)NC(=O)[C@@H](C(C)C)NC(=O)[C@@H]([C@H](C)CC)NC(=O)[C@H](NC(=O)[C@H](NC(=O)[C@H](CCCNC(=O)C(F)(F)F)NC(=O)[C@H]2CCCN2C(=O)[C@H](NC(=O)[C@@H](NC(=O)[C@@H](NC(=O)[C@H](NC(=O)CC[C@@H](C)CC)C(C)C)[C@@H](C)O)C(C)C)C(C)C)[C@H](C)CC)[C@H](C)OC(=O)[C@H](C(C)C)NC1=O
- TGI [1]: 1100 nM
- GI50 ([1]; read-out: GI50): 1330 nM
- CC50 [1]: 898 nM
- GI50 [2]: 276 nM
- GI50 ([2]; read-out: GI50): 305 nM
- CC50 [2]: 87.5 nM
- TGI [3]: 1540 nM
- GI50 ([3]; read-out: GI50): 1910 nM
- CC50 [3]: 1220 nM
- GI50 [4]: 311 nM
- TGI [4]: 296 nM
- CC50 [4]: 282 nM
- GI50 [5]: 1460 nM
- TGI [5]: 1990 nM
- CC50 [5]: 1410 nM
- GI50 [6]: 266 nM
- TGI [6]: 301 nM
- CC50 [6]: 342 nM
- CC50 [7]: 1660 nM
- CC50 [8]: 1810 nM
- GI50 [9]: 1210 nM
- LC50 (concentration giving 50% net cell kill) [9]: 789 nM
- TGI [9]: 963 nM
- TGI [10]: 190 nM
- GI50 [10]: 112 nM
- CC50 [10]: 320 nM
- LC50 [11]: 1200 nM
- TGI [11]: 1170 nM
- GI50 [11]: 1140 nM
- GI50 [12]: 276 nM
- TGI [12]: 282 nM
- CC50 [12]: 287 nM
- GI50 [13]: 502 nM
- TGI [13]: 463 nM
- CC50 [13]: 525 nM
- GI50 [14]: 508 nM
- GI50 ([14]; read-out: GI50): 489 nM
- CC50 [14]: 528 nM

Structure (SMILES): C/C=C1\NC(=O)[C@H](Cc2ccccc2)NC(=O)[C@@H](C(C)C)NC(=O)[C@@H]([C@H](C)CC)NC(=O)[C@H](NC(=O)[C@H](NC(=O)[C@H](CCCN)NC(=O)[C@H]2CCCN2C(=O)[C@H](NC(=O)[C@@H](NC(=O)[C@H](Cc2ccccc2)NC(=O)[C@H](NC(=O)CCCC(C)C)C(C)C)C(C)C)C(C)C)[C@H](C)CC)[C@H](C)OC(=O)[C@H](C(C)C)NC1=O
- GI50 [1]: 166 nM
- GI50 ([1]; read-out: GI50): 191 nM
- CC50 [1]: 321 nM
- GI50 [2]: 103 nM
- GI50 ([2]; read-out: GI50): 175 nM
- CC50 [2]: 478 nM
- GI50 [3]: 146 nM
- GI50 ([3]; read-out: GI50): 152 nM
- CC50 [3]: 158 nM
- GI50 [4]: 332 nM
- TGI [4]: 296 nM
- CC50 [4]: 210 nM
- GI50 [5]: 61.7 nM
- TGI [5]: 132 nM
- CC50 [5]: 777 nM
- CC50 [6]: 68.3 nM
- GI50 [7]: 142 nM
- TGI [7]: 304 nM
- CC50 [7]: 1720 nM
- GI50 [8]: 23.2 nM
- TGI [8]: 106 nM
- CC50 [8]: 1150 nM
- GI50 [9]: 145 nM
- LC50 (concentration giving 50% net cell kill) [9]: 282 nM
- TGI [9]: 142 nM
- TGI [10]: 351 nM
- GI50 [10]: 303 nM
- CC50 [10]: 352 nM
- LC50 [11]: 1330 nM
- TGI [11]: 71.4 nM
- GI50 [11]: 69.4 nM
- GI50 [12]: 380 nM
- TGI [12]: 456 nM
- CC50 [12]: 252 nM
- GI50 [13]: 128 nM
- TGI [13]: 137 nM
- CC50 [13]: 352 nM
- GI50 [14]: 197 nM
- GI50 ([14]; read-out: GI50): 245 nM
- CC50 [14]: 518 nM
